Values after ≈ are worked out from the molar mass of the structure shown.
How the values were obtained:
Format in all cases: functional
[1] = system: Escherichia coli; experiment: Minimum concentration needed to produce linear DNA at an intensity relative to oxolinic at 10 ug/mL in Escherichia coli H560 in vitro.
Method in brief: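 DNA gyrase cleavage test, run as previously described: end point is the lowest drug level (µg/mL) that yields linear DNA at a band intensity matching oxolinic acid at 10 µg/mL. Values come from duplicate or triplicate experiments and are stated as accurate to ±50%.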

[2] = system: Escherichia coli; experiment: Minimum inhibitory concentration against Escherichia coli H560 in vitro.
[3] = system: Escherichia coli; experiment: Minimum inhibitory concentration against Escherichia coli vogel in vitro.
[4] = system: Providencia rettgeri; experiment: Minimum inhibitory concentration against Providencia rettgeri H1771 in vitro.
[5] = system: Klebsiella pneumoniae; experiment: Minimum inhibitory concentration against Klebsiella pneumoniae MGH-2 in vitro.
[6] = system: Pseudomonas aeruginosa; experiment: Minimum inhibitory concentration against Pseudomonas aeruginosa UI-18 in vitro.
[7] = system: Streptococcus pyogenes; experiment: Minimum inhibitory concentration against Streptococcus pyogenes C203 in vitro.
[8] = system: Staphylococcus aureus; experiment: Minimum inhibitory concentration against Staphylococcus aureus UC-76 in vitro.
[9] = system: Mus musculus; experiment: In vivo potency against Escherichia coli vogel using mouse protection assay when given perorally; settings: po, read-out: PD50
[10] = system: Streptococcus pneumoniae; experiment: Minimum inhibitory concentration against Streptococcus pneumoniae SV-1 in vitro.
[11] = system: Enterococcus faecalis; experiment: Minimum inhibitory concentration against Streptococcus faecalis MGH-2 in vitro.
[12] = system: Mus musculus; experiment: In vivo potency against Escherichia coli vogel using mouse protection assay when given subcutaneously; settings: sc, read-out: PD50
[13] = system: Enterobacter cloacae; experiment: Minimum inhibitory concentration against Enterobacter cloacae HA 2646 in vitro.
[14] = system: Staphylococcus aureus; experiment: Minimum inhibitory concentration against Staphylococcus aureus H228 in vitro.
[15] = system: Staphylococcus aureus; experiment: In vivo potency against Staphylococcus aureus using mouse protection assay following s.c. administration.; settings: sc, read-out: PD50
[16] = system: Staphylococcus aureus; experiment: In vivo potency against Staphylococcus aureus using mouse protection assay following p.o. administration.; settings: po, read-out: PD50

| Compound | DNA cleavage conc (gyrase) [1] [µg/mL] | MIC [2] [µg/mL] | MIC [3] [µg/mL] | MIC [4] [µg/mL] | MIC [5] [µg/mL] | MIC [6] [µg/mL] | MIC [7] [µg/mL] | MIC [8] [µg/mL] | ED50 [9] [mg/kg] | MIC [10] [µg/mL] | MIC [11] [µg/mL] | ED50 [12] [mg/kg] | MIC [13] [µg/mL] | MIC [14] [µg/mL] | ED50 [15] [mg/kg] | ED50 [16] [mg/kg] |
| --- | --- | --- | --- | --- | --- | --- | --- | --- | --- | --- | --- | --- | --- | --- | --- | --- |
| NCC1CCN(c2cc3c(cc2F)c(=O)c(C(=O)O)cn3C2CC2)C1 (configuration not stated) | 0.5 | 0.006 (≈ 0.0174 µM) | 0.05 (≈ 0.145 µM) | 0.2 (≈ 0.579 µM) | 0.05 (≈ 0.145 µM) | 0.8 (≈ 2.32 µM) | 0.025 (≈ 0.0724 µM) | 0.006 (≈ 0.0174 µM) | > 100 | 0.003 (≈ 0.00869 µM) | 0.025 (≈ 0.0724 µM) | 2 | 0.05 (≈ 0.145 µM) | 0.025 (≈ 0.0724 µM) |  |  |
| CCNCC1CCN(c2c(F)cc3c(=O)c(C(=O)O)cn4c3c2OCC4C)C1 (configuration not stated) | 0.5 | 0.05 (≈ 0.128 µM) | 0.1 (≈ 0.257 µM) | 0.8 (≈ 2.05 µM) | 0.4 (≈ 1.03 µM) | 0.8 (≈ 2.05 µM) | 0.05 (≈ 0.128 µM) | 0.025 (≈ 0.0642 µM) | > 100 | 0.05 (≈ 0.128 µM) | 0.1 (≈ 0.257 µM) | 11 | 0.2 (≈ 0.514 µM) | 0.2 (≈ 0.514 µM) |  |  |
| CC1COc2c(N3CCC(CN)C3)c(F)cc3c(=O)c(C(=O)O)cn1c23 (configuration not stated) | 0.5 | 0.05 (≈ 0.138 µM) | 0.2 (≈ 0.553 µM) | 0.8 (≈ 2.21 µM) | 0.4 (≈ 1.11 µM) | 1.6 (≈ 4.43 µM) | 0.025 (≈ 0.0692 µM) | 0.05 (≈ 0.138 µM) | > 100 | 0.025 (≈ 0.0692 µM) | 0.1 (≈ 0.277 µM) |  | 0.2 (≈ 0.553 µM) | 0.2 (≈ 0.553 µM) |  |  |
| CNCC1CCN(c2c(F)cc3c(=O)c(C(=O)O)cn4c3c2OCC4C)C1 (configuration not stated) | 1 | 0.2 (≈ 0.533 µM) | 0.2 (≈ 0.533 µM) | 3.1 (≈ 8.26 µM) | 0.4 (≈ 1.07 µM) | 1.6 (≈ 4.26 µM) | 0.05 (≈ 0.133 µM) | 0.025 (≈ 0.0666 µM) |  | 0.1 (≈ 0.266 µM) | 0.1 (≈ 0.266 µM) |  | 0.4 (≈ 1.07 µM) | 0.4 (≈ 1.07 µM) |  |  |
| CCNCC1CCN(c2c(F)cc3c(=O)c(C(=O)O)cn(C4CC4)c3c2Cl)C1 (configuration not stated) | 0.1 | 0.025 (≈ 0.0613 µM) | 0.05 (≈ 0.123 µM) | 0.2 (≈ 0.49 µM) | 0.1 (≈ 0.245 µM) | 0.8 (≈ 1.96 µM) | 0.006 (≈ 0.0147 µM) | 0.003 (≈ 0.00736 µM) |  | 0.003 (≈ 0.00736 µM) | 0.013 (≈ 0.0319 µM) |  | 0.05 (≈ 0.123 µM) | 0.013 (≈ 0.0319 µM) |  |  |
| O=C(O)c1cn(C2CC2)c2c(Cl)c(N3CCNCC3)c(F)cc2c1=O | 0.5 | 0.025 (≈ 0.0683 µM) | 0.025 (≈ 0.0683 µM) | 0.1 (≈ 0.273 µM) | 0.05 (≈ 0.137 µM) | 0.4 (≈ 1.09 µM) | 0.2 (≈ 0.547 µM) | 0.05 (≈ 0.137 µM) | 0.8 | 0.1 (≈ 0.273 µM) | 0.4 (≈ 1.09 µM) | 0.4 | 0.025 (≈ 0.0683 µM) | 0.1 (≈ 0.273 µM) |  |  |
| CNCC1CCN(c2cc3c(cc2F)c(=O)c(C(=O)O)cn3C2CC2)C1 (configuration not stated) | 0.5 | 0.1 (≈ 0.278 µM) | 0.1 (≈ 0.278 µM) | 0.4 (≈ 1.11 µM) | 0.2 (≈ 0.556 µM) | 0.8 (≈ 2.23 µM) | 0.05 (≈ 0.139 µM) | 0.025 (≈ 0.0696 µM) | 35 | 0.05 (≈ 0.139 µM) | 0.1 (≈ 0.278 µM) |  | 0.2 (≈ 0.556 µM) | 0.2 (≈ 0.556 µM) |  |  |
| Nc1c(N2CCNCC2)c(F)cc2c(=O)c(C(=O)O)cn(C3CC3)c12 | 2.5 | 0.2 (≈ 0.577 µM) | 0.4 (≈ 1.15 µM) | 0.4 (≈ 1.15 µM) | 0.8 (≈ 2.31 µM) | 0.8 (≈ 2.31 µM) | 6.3 (≈ 18.2 µM) | 0.8 (≈ 2.31 µM) | 58 | 12.5 (≈ 36.1 µM) | 12.5 (≈ 36.1 µM) | 2 | 0.4 (≈ 1.15 µM) | 6.3 (≈ 18.2 µM) |  |  |
| CC(C)NCC1CCN(c2c(F)cc3c(=O)c(C(=O)O)cn4c3c2OCC4C)C1 (configuration not stated) |  | 0.4 (≈ 0.991 µM) | 0.2 (≈ 0.496 µM) | 3.1 (≈ 7.68 µM) | 0.8 (≈ 1.98 µM) | 0.2 (≈ 0.496 µM) | 0.2 (≈ 0.496 µM) | 0.4 (≈ 0.991 µM) | 8 | 0.05 (≈ 0.124 µM) | 0.05 (≈ 0.124 µM) | 2 | 0.4 (≈ 0.991 µM) | 0.05 (≈ 0.124 µM) |  |  |
| CC(C)NCC1CCN(c2nc3c(cc2F)c(=O)c(C(=O)O)cn3C2CC2)C1 (configuration not stated) | 2.5 | 0.1 (≈ 0.257 µM) | 0.2 (≈ 0.515 µM) | 1.6 (≈ 4.12 µM) | 0.4 (≈ 1.03 µM) | 0.8 (≈ 2.06 µM) | 0.2 (≈ 0.515 µM) | 0.1 (≈ 0.257 µM) | 8 | 0.2 (≈ 0.515 µM) | 0.2 (≈ 0.515 µM) | 2 | 0.2 (≈ 0.515 µM) | 0.2 (≈ 0.515 µM) | 16 | 35 |
| CC1COc2c(N3CCC(CN(C)C)C3)c(F)cc3c(=O)c(C(=O)O)cn1c23.Cl (configuration not stated) | 1 | 0.2 | 0.2 | 0.8 | 0.4 | 3.1 | 0.05 | 0.05 |  | 0.05 | 0.4 |  | 0.4 | 0.2 |  |  |
